The results in this text go back to ChEMBL document CHEMBL4396897, “Potent 5-Cyano-6-phenyl-pyrimidin-Based Derivatives Targeting DCN1-UBE2M Interaction” (J Med Chem, 2019).

One assay concerns the target DCN1-like protein 2 (Homo sapiens, UniProt Q6PH85). The experiment in a line: Binding affinity to N-terminal GST tagged recombinant DCN2 (unknown origin) (62 to 259 residues) expressed in Escherichia coli BL21(DE3) assessed as reduction in DCN1-FAM-labelled N-terminal acetylated UBE2M (1 to 21 residues) protein-protein interaction after 30 mins by HTRF assay. The procedure, abridged:
(§1)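 HTRF competition: 5nM GST-tagged DCN (1-5) and 5nM AcUBE2M1-21-biotin peptide, with streptavidin-XL665 and anti-GST cryptate, in 100mM phosphate buffer pH 6.5 with 0.02% Tween-20. Cocktail pre-incubated 30min at room temperature, compound added, then 30min more. Excitation 320nm, emission 615/665nm. Ki from three independent repeats, mean ± SD.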
(In general: TR-FRET usually uses a lanthanide donor and a delayed reading to cut background.)

A further assay addresses T1, DCN1-like protein 4 (Homo sapiens, UniProt Q92564).
T1 sequence (Q92564 whole entry): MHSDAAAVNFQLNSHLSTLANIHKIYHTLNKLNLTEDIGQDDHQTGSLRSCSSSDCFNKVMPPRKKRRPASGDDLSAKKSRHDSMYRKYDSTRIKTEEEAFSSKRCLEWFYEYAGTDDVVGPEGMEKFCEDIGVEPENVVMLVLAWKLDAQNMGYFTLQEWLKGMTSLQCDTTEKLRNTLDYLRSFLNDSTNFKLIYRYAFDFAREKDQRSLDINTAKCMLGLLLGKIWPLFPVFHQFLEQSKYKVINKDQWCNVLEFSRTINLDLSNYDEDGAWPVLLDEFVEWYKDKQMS
The experiment in a line: Binding affinity to N-terminal GST tagged recombinant DCN4 (unknown origin) (102 to 292 residues) expressed in Escherichia coli BL21(DE3) assessed as reduction in DCN1/FAM-labelled N-terminal acetylated UBE2M (1 to 21 residues) protein-protein interaction after 30 mins by HTRF assay. The procedure, abridged: as §1

Assay [1] concerns NCI-H1975. The assay is described as follows: Effect on NRF2 accumulation in human NCI-H1975 cells transfected with DCN1 siRNA3 by densitometric method. The assay is classed as functional, cell-based. The procedure, abridged:
(§2)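 H1975 or PC9 cells seeded in 6-well plates for 16-24h, transfected with DCN1 siRNA#3 by lipofection, with or without compound, and collected three days later. Western blot for Cullin3, DCN1, NRF2, HO-1 and NQO1, with densitometry normalized to GAPDH. Three individual experiments, means ± SD.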

For assay [2], the system named is PC-9. The experiment in a line: Effect on NRF2 accumulation in human PC9 cells transfected with DCN1 siRNA3 by densitometric method. In kind it is functional, cell-based. The procedure, abridged:
as §2

For assay [3], the system named is PC-9. The experiment in a line: Effect on HO-1 accumulation in human PC9 cells transfected with DCN1 siRNA3 by densitometric method. In kind it is functional, cell-based. The procedure, abridged:
as §2

For another assay, the system named is SMMC-7721. The assay is described as follows: Antiproliferative activity against human SMMC7721 after 72 hrs by MTT assay. The assay is classed as functional, cell-based. The conditions noted are these: SMMC-7721, 72 h. The procedure, abridged: (§3)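 MTT viability assay: cells seeded at 2~5×10^3 per well, exposed to serial dilutions of compound for 72h, then MTT (5 mg/mL in PBS) added for 4h at 37°C. Formazan dissolved in DMSO and read at 490nm. IC50 reported as mean ± SD of three independent experiments.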

In another assay the test system is PC-3. The assay is described as follows: Antiproliferative activity against human PC3 after 72 hrs by MTT assay. In kind it is functional, cell-based. Particulars: PC-3, 72 h. The procedure, abridged: as §3
On the technique in general: Formazan colour is commonly taken as a measure of viable cells.

A further assay relates to KYSE-140. The assay is described as follows: Antiproliferative activity against human KYSE-140 after 72 hrs by MTT assay. The assay is classed as functional, cell-based. The procedure, abridged:
as §3

The subject of assay [4] is NCI-H1975. The assay is described as follows: Inhibition of colony formation in human […] cells after 7 days by crystal violet staining based microscopic analysis. The assay is classed as functional, cell-based. The procedure, abridged: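 H1975, PC9 and A549 cells seeded at 1×10^3 cells per well and cultured overnight, then given fresh medium with compound at 0, 0.625, 1.25, 2.5, 5 or 10μM for 7 days. Cells fixed, stained with 0.1% crystal violet and imaged by microscopy; dye then dissolved and read on a plate reader. Three experiments; means ± SD.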

Assay [5] concerns A549. The assay is described as follows: Induction of apoptosis in human A549 cells assessed as necrotic cells at 2.5 uM after 48 hrs by Annexin V-FITC/propidium iodide staining based flow cytometry (reference value: 0.88%). In kind it is functional. In general terms: Flow cytometry measures light scatter and fluorescence of single cells or particles in a stream.
Assay [6] relates to A549. The assay is described as follows: Induction of apoptosis in human A549 cells after 48 hrs by Annexin V-FITC/propidium iodide staining based flow cytometry. In kind it is functional, cell-based.
The subject of assay [7] is PC-9. The experiment in a line: Induction of apoptosis in human PC9 cells assessed as viable cells at 2.5 uM after 48 hrs by Annexin V-FITC/propidium iodide staining based flow cytometry (reference value: 95.7%). The assay is classed as functional. Particulars: PC-9, 48 h, read-out: Activity. The procedure, abridged:
(§4)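 PC9 cells seeded in 6-well plates (1~2×10^6 cells/mL), incubated overnight, then exposed to 0, 2.5, 5 or 10µM compound for 48h. Harvested cells stained with Annexin-V-FITC/PI for 30 min and analysed by flow cytometry. Three individual experiments; means ± SD.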

Assay [8] deals with PC-9. The assay is described as follows: Induction of apoptosis in human PC9 cells assessed as early apoptotic cells at 2.5 uM after 48 hrs by Annexin V-FITC/propidium iodide staining based flow cytometry (reference value: 1.36%). The assay is classed as functional. The procedure, abridged: as §4
In assay [9] the test system is PC-9. The assay is described as follows: Induction of apoptosis in human PC9 cells assessed as necrotic cells at 2.5 uM after 48 hrs by Annexin V-FITC/propidium iodide staining based flow cytometry (reference value: 1.34%). The assay is classed as functional. The procedure, abridged:
as §4

Assay [10] concerns PC-9. The experiment in a line: Induction of apoptosis in human PC9 cells assessed as necrotic cells at 5 uM after 48 hrs by Annexin V-FITC/propidium iodide staining based flow cytometry (reference value: 1.34%). In kind it is functional. The procedure, abridged:
as §4

Assay [11] deals with PC-9. The assay is described as follows: Induction of apoptosis in human PC9 cells assessed as early apoptotic cells at 10 uM after 48 hrs by Annexin V-FITC/propidium iodide staining based flow cytometry (reference value: 1.36%). In kind it is functional. The procedure, abridged: as §4
Assay [12] concerns PC-9. The assay is described as follows: Induction of apoptosis in human PC9 cells assessed as necrotic cells at 10 uM after 48 hrs by Annexin V-FITC/propidium iodide staining based flow cytometry (reference value: 1.34%). The assay is classed as functional. The procedure, abridged: as §4
In assay [13] the test system is NCI-H1975. The experiment in a line: Induction of apoptosis in human NCI-NCI-H1975 cells assessed as early apoptotic cells at 2.5 uM after 48 hrs by Annexin V-FITC/propidium iodide staining based flow cytometry (reference value: 2.47%). The assay is classed as functional.
In assay [14] the test system is NCI-H1975. The experiment in a line: Induction of apoptosis in human NCI-NCI-H1975 cells assessed as late apoptotic cells at 2.5 uM after 48 hrs by Annexin V-FITC/propidium iodide staining based flow cytometry (reference value: 0.46%). The assay is classed as functional.
Assay [15] relates to NCI-H1975. The assay is described as follows: Induction of apoptosis in human NCI-NCI-H1975 cells assessed as late apoptotic cells at 5 uM after 48 hrs by Annexin V-FITC/propidium iodide staining based flow cytometry (reference value: 0.46%). In kind it is functional.
For assay [16], the system named is NCI-H1975. The assay is described as follows: Induction of apoptosis in human NCI-NCI-H1975 cells after 48 hrs by Annexin V-FITC/propidium iodide staining based flow cytometry. In kind it is functional, cell-based.

pIC50, pKi: −log10 of the molar value. The source made the active and inactive calls. The rule behind the calls is not given here.

As a reminder, the pKi is −log10 of the Ki, conventionally taken in molar units. One may read the pIC50 as the IC50 on a negative log10 scale, so that one unit is a factor of ten. Read a low pIC50 as a large IC50.

DCN1-like protein 2, sequence (Q6PH85 whole entry, the tested form may be a part): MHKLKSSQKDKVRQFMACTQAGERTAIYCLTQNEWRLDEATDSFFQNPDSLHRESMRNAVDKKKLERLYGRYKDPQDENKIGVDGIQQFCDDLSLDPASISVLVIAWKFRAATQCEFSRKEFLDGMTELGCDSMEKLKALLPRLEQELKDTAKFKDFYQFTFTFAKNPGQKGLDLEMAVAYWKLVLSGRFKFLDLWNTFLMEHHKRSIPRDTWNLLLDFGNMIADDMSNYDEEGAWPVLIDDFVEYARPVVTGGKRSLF

For the compound `C#CCSc1nc(Sc2nccs2)c(C#N)c(-c2ccc(C)cc2)n1`, the negative-log Ki (pKi) at DCN1-like protein 2 was 7.18; on DCN1-like protein 4 it was 6.09. Besides, the result with NCI-H1975 [1], in the assay with PC-9 [2] and with PC-9 [3] was inactive. Also, the pIC50 in the assay on SMMC-7721 is 5.61; in the assay on PC-3, 5.79. The result in the assay with KYSE-140 was Active. The inhibition result with NCI-H1975 [4] was “Dose-dependent effect”. The Activity with A549 [5] was 1.22%; in the assay with A549 [6], “Dose-dependent effect”; in the assay with PC-9 [8], 0.64%; in the assay on PC-9 [9] it was 19.9%; in the assay with PC-9 [10] it was 5.29%; with PC-9 [11] it was 1.97%. The Activity in the assay on PC-9 [12] is 17.4%; with NCI-H1975 [13] it was 9.47%; with NCI-H1975 [14] it was 9.13%; in the assay with NCI-H1975 [15] it was 29%; in the assay on NCI-H1975 [16] it was “Dose-dependent effect”. Moreover, the viability at 2.5 µM in the assay with PC-9 [7] was determined as 69.3%.
